Assay results gathered from unrelated publications.
Protocols differ between the studies behind these lines.
LRRK2 G2019S: Leucine-rich repeat serine/threonine-protein kinase 2 (LRRK2, Homo sapiens, UniProt Q5S007, G2019S)
LRRK2: Leucine-rich repeat serine/threonine-protein kinase 2 (LRRK2, Homo sapiens, UniProt Q5S007)

| SMILES | target | assay | conditions | measurement | value |
| --- | --- | --- | --- | --- | --- |
| CCCCC(=O)Nc1ccc(-c2ccc3ncn(CCC)c(=O)c3c2)cn1 | LRRK2 G2019S | binding, competition with immobilised ligand | 0.5 µM | remaining binding | 100% |
| Cc1cc(S(=O)(=O)N[C@H]2CC[C@H](CN3CCN(c4ccc(C5CCC(=O)NC5=O)cc4F)CC3)CC2)ccc1Nc1ncc(C(F)(F)F)c(N2CCC[C@](C)(O)C2)n1 (stereo partly drawn) | LRRK2 | binding, competition with immobilised ligand | 1 µM | remaining binding | 6.6% |
| Cc1ccc(NC(=O)c2ccnc(C(F)(F)F)c2)cc1-c1cc(OCCO)nc(N2CCOCC2)c1 | LRRK2 G2019S | binding | 1 µM | remaining binding | 100% |
| Cc1cc(O)c(-c2ccc([C@@H](C)CN(C)C)cc2)c2c1[nH]c(=O)c1sccc12 | LRRK2 | enzyme activity, inhibitor | 0.1 µM | inhibition | -15.8% |
| C=CC(=O)N1CCC([C@@H]2CCNc3c(C(N)=O)c(-c4ccc(Oc5ccccc5)cc4)nn32)CC1 | LRRK2 G2019S | enzyme activity, inhibitor | 1 µM | inhibition | 0% |
| CN1CCN(C(=O)c2ccc(NC(=O)Nc3ccc(N(C)c4ccnc(Nc5ccc(CS(C)(=O)=O)cc5)n4)cc3)cc2)CC1 | LRRK2 | binding | 1 µM | remaining binding | 74% |
| CNS(=O)(=O)c1ccc(Nc2ncc(C(F)(F)F)c(N3CCC[C@](C)(O)C3)n2)c(C)c1 | LRRK2 G2019S | binding, competition with immobilised ligand | 1 µM | remaining binding | 13% |
| CC#CC(=O)N1CCC[C@H]1c1nc(-c2ccc(C(=O)Nc3ccccn3)cc2)c2c(N)nccn12 | LRRK2 G2019S | enzyme activity, inhibitor | 1 µM | inhibition | 0% |
| COc1ccc2[nH]c3c4[nH]c5ccc(OC)cc5c4c4c(c3c2c1)C(=O)NC4=O | LRRK2 G2019S | binding | 1 µM | remaining binding | 2.6% |
| C#Cc1cc(-c2cc(Nc3nc(N[C@@H](C)c4ccc(F)cn4)ncc3Cl)n[nH]2)ccc1C=O | LRRK2 G2019S | enzyme activity, inhibitor | 0.2 µM | inhibition | 23% |
| C[C@]1(O)CCCN(c2nc(Nc3ccc(S(=O)(=O)N[C@H]4CC[C@H](CN5CCN(c6ccc(C7CCC(=O)NC7=O)cc6F)CC5)CC4)cc3F)ncc2C(F)(F)F)C1 (stereo partly drawn) | LRRK2 | binding, competition with immobilised ligand | 1 µM | remaining binding | 97% |
| C1=C/COCc2cc(ccc2OCCN2CCCC2)Nc2nccc(n2)-c2cccc(c2)COC/1 | LRRK2 G2019S | binding | 0.1 µM | remaining binding | 100% |
